≈ marks a conversion by molar mass, not a printed value.
How the values were obtained:
[1] = test system: Staphylococcus aureus; assay: Antibacterial activity Staphylococcus aureus ATCC-25923 assessed as growth inhibition after 24 hrs by twofold serial dilution technique; format: functional; settings: ATCC-25923, 24 h
Method in brief: (§1)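 Tube twofold serial dilution of compounds dissolved in DMSO, under aseptic conditions. Solvent, growth (negative) and drug (ampicillin) controls were run alongside. Tubes were incubated 24 h at 37 °C. MIC was taken as the lowest concentration giving apparent complete inhibition of growth. Strains were first screened by cup plate method.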

[2] = test system: Pseudomonas aeruginosa; assay: Antibacterial activity Pseudomonas aeruginosa ATCC-27853 assessed as growth inhibition after 24 hrs by twofold serial dilution technique; format: functional; settings: ATCC-27853, 24 h; method in brief: as §1
[3] = test system: Bacillus spizizenii; assay: Antibacterial activity Bacillus Bacillus subtilis ATCC 6633 assessed as growth inhibition after 24 hrs by twofold serial dilution technique; format: functional; settings: ATCC 6633, 24 h; method in brief: as §1
[4] = test system: Mycobacterium tuberculosis; assay: Antitubercular activity Mycobacterium tuberculosis H37Rv assessed as growth inhibition after 30 days by agar microdilution method; format: functional
Method in brief: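 M. tuberculosis H37Rv (ATCC 27294) grown on L-J medium, harvested in 0.85% saline with 0.05% Tween-80. Compounds, from a DMSO stock, were added as twofold dilutions to Middlebrook 7H10 agar with OADC in tubes. After 30 days of incubation, tubes were compared with untreated H37Rv control tubes. The lowest concentration giving complete inhibition of colonies was reported.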

[5] = test system: Escherichia coli; assay: Antibacterial activity Escherichia coli ATCC-25922 assessed as growth inhibition after 24 hrs by twofold serial dilution technique; format: functional; settings: ATCC-25922, 24 h; method in brief: as §1
[6] = test system: Mycobacterium tuberculosis; assay: Antitubercular activity Mycobacterium tuberculosis H37Rv assessed as growth inhibition after 5 days by MABA method; format: functional; settings: for MIC: Mycobacterium tuberculosis, H37Rv, 120 h
Method in brief: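 Log-phase H37Rv was diluted to a final OD550 of 0.05 in Middlebrook 7H9 broth, and compounds in DMSO were added in 96-well plates. After a further 24 h at 37 °C/5% CO2, fluorescence was read (ex 544 nm, em 590 nm). Inhibition was scored against the untreated control, with >90% inhibition counted as active in the initial screen.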

[7] = Cytotoxicity against african green monkey Vero cells after 72 hrs by MTT assay; format: cell-based; settings: chlorocebus sabaeus
Method in brief: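 After media removal and a PBS wash, dilutions were added with DMSO control, then incubated 72 h at 37 °C, 5% CO2. Cells were washed, given MTT for 3 h in the dark, and solubilized in DMSO 1–2 h. CC50 was extrapolated from plotted % inhibition (100 − % viability) against concentration.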

[8] = Cytotoxicity against human HepG2 cells after 72 hrs by MTT assay; format: cell-based

SMILES | MIC [1] | MIC [2] | MIC [3] | MIC [4] | MIC [5] | -logMIC [6] | MIC [6] | CC50 at 72 h [7] | CC50 at 72 h [8]
S=c1n(CN2CCOCC2)nc(Cc2ccccc2Nc2c(Cl)cccc2Cl)n1/N=C/c1ccccc1 | 6.25 µM (≈ 3.46 µg/mL) | 12.5 µM (≈ 6.92 µg/mL) | 6.25 µM (≈ 3.46 µg/mL) | 0.2 µM (≈ 0.111 µg/mL) | 12.5 µM (≈ 6.92 µg/mL) | 6.699 | 0.2 µM (≈ 0.111 µg/mL) | > 300 µM | > 300 µM
COc1ccc(/C=N/n2c(Cc3ccccc3Nc3c(Cl)cccc3Cl)nn(CN3CCOCC3)c2=S)cc1 | 6.25 µM (≈ 3.65 µg/mL) | 12.5 µM (≈ 7.29 µg/mL) | 12.5 µM (≈ 7.29 µg/mL) | 6.25 µM (≈ 3.65 µg/mL) | 6.25 µM (≈ 3.65 µg/mL) | 5.204 | 6.25 µM (≈ 3.65 µg/mL) | > 300 µM | > 300 µM
COc1ccc(/C=N/n2c(Cc3ccccc3Nc3c(Cl)cccc3Cl)nn(CN3CCOCC3)c2=S)cc1OC | 12.5 µM (≈ 7.67 µg/mL) | 12.5 µM (≈ 7.67 µg/mL) | 12.5 µM (≈ 7.67 µg/mL) | 6.25 µM (≈ 3.83 µg/mL) | 6.25 µM (≈ 3.83 µg/mL) | 5.204 | 6.25 µM (≈ 3.83 µg/mL) | > 300 µM | 282 µM
S=c1n(CN2CCOCC2)nc(Cc2ccccc2Nc2c(Cl)cccc2Cl)n1/N=C/c1ccco1 | 12.5 µM (≈ 6.79 µg/mL) | 25 µM (≈ 13.6 µg/mL) | 12.5 µM (≈ 6.79 µg/mL) | 3.12 µM (≈ 1.7 µg/mL) | 12.5 µM (≈ 6.79 µg/mL) | 5.505 | 3.12 µM (≈ 1.7 µg/mL) | > 300 µM | > 300 µM
S=c1n(CN2CCOCC2)nc(Cc2ccccc2Nc2c(Cl)cccc2Cl)n1/N=C/c1cccs1 | 6.25 µM (≈ 3.5 µg/mL) | 12.5 µM (≈ 6.99 µg/mL) | 12.5 µM (≈ 6.99 µg/mL) | 3.12 µM (≈ 1.75 µg/mL) | 6.25 µM (≈ 3.5 µg/mL) | 5.796 | 1.6 µM (≈ 0.895 µg/mL) | > 300 µM | 250 µM
S=c1n(CN2CCOCC2)nc(Cc2ccccc2Nc2c(Cl)cccc2Cl)n1/N=C/c1ccncc1 | 12.5 µM (≈ 6.93 µg/mL) | 25 µM (≈ 13.9 µg/mL) | 12.5 µM (≈ 6.93 µg/mL) | 12.5 µM (≈ 6.93 µg/mL) | 25 µM (≈ 13.9 µg/mL) | 4.903 | 12.5 µM (≈ 6.93 µg/mL) | – | –
COc1ccc(/C=N/n2c(Cc3ccccc3Nc3c(Cl)cccc3Cl)nn(CN3CCCCC3)c2=S)cc1 | 12.5 µM (≈ 7.27 µg/mL) | 12.5 µM (≈ 7.27 µg/mL) | 12.5 µM (≈ 7.27 µg/mL) | 12.5 µM (≈ 7.27 µg/mL) | 6.25 µM (≈ 3.63 µg/mL) | 4.903 | 12.5 µM (≈ 7.27 µg/mL) | – | –
COc1ccc(/C=N/n2c(Cc3ccccc3Nc3c(Cl)cccc3Cl)nn(CN3CCCCC3)c2=S)cc1OC | 12.5 µM (≈ 7.64 µg/mL) | 25 µM (≈ 15.3 µg/mL) | 25 µM (≈ 15.3 µg/mL) | 6.25 µM (≈ 3.82 µg/mL) | 25 µM (≈ 15.3 µg/mL) | 4.903 | 12.5 µM (≈ 7.64 µg/mL) | – | –
S=c1n(CN2CCCCC2)nc(Cc2ccccc2Nc2c(Cl)cccc2Cl)n1/N=C/c1cccs1 | 12.5 µM (≈ 6.97 µg/mL) | 12.5 µM (≈ 6.97 µg/mL) | 12.5 µM (≈ 6.97 µg/mL) | 12.5 µM (≈ 6.97 µg/mL) | 12.5 µM (≈ 6.97 µg/mL) | 4.903 | 12.5 µM (≈ 6.97 µg/mL) | – | –
S=c1n(CN2CCCCC2)nc(Cc2ccccc2Nc2c(Cl)cccc2Cl)n1/N=C/c1ccncc1 | 12.5 µM (≈ 6.91 µg/mL) | 25 µM (≈ 13.8 µg/mL) | 25 µM (≈ 13.8 µg/mL) | 12.5 µM (≈ 6.91 µg/mL) | 25 µM (≈ 13.8 µg/mL) | 4.903 | 12.5 µM (≈ 6.91 µg/mL) | – | –
O=C1CSC(c2ccccc2)N1n1c(Cc2ccccc2Nc2c(Cl)cccc2Cl)n[nH]c1=S (stereo unspecified) | 12.5 µM (≈ 6.61 µg/mL) | 12.5 µM (≈ 6.61 µg/mL) | 12.5 µM (≈ 6.61 µg/mL) | – | 12.5 µM (≈ 6.61 µg/mL) | 4.301 | 50 µM (≈ 26.4 µg/mL) | – | –
COc1ccc(C2SCC(=O)N2n2c(Cc3ccccc3Nc3c(Cl)cccc3Cl)n[nH]c2=S)cc1 (stereo unspecified) | 12.5 µM (≈ 6.98 µg/mL) | 100 µM (≈ 55.9 µg/mL) | 100 µM (≈ 55.9 µg/mL) | – | 100 µM (≈ 55.9 µg/mL) | 4.301 | 50 µM (≈ 27.9 µg/mL) | – | –
COc1ccc(C2SCC(=O)N2n2c(Cc3ccccc3Nc3c(Cl)cccc3Cl)n[nH]c2=S)cc1OC (stereo unspecified) | 100 µM (≈ 58.9 µg/mL) | 100 µM (≈ 58.9 µg/mL) | 100 µM (≈ 58.9 µg/mL) | – | 100 µM (≈ 58.9 µg/mL) | 4.301 | 50 µM (≈ 29.4 µg/mL) | – | –
O=C1CSC(c2ccco2)N1n1c(Cc2ccccc2Nc2c(Cl)cccc2Cl)n[nH]c1=S (stereo unspecified) | 12.5 µM (≈ 6.48 µg/mL) | 12.5 µM (≈ 6.48 µg/mL) | 12.5 µM (≈ 6.48 µg/mL) | – | 12.5 µM (≈ 6.48 µg/mL) | 4.602 | 25 µM (≈ 13 µg/mL) | – | –
O=C1CSC(c2cccs2)N1n1c(Cc2ccccc2Nc2c(Cl)cccc2Cl)n[nH]c1=S (stereo unspecified) | 12.5 µM (≈ 6.68 µg/mL) | 12.5 µM (≈ 6.68 µg/mL) | 12.5 µM (≈ 6.68 µg/mL) | – | 12.5 µM (≈ 6.68 µg/mL) | 4.602 | 25 µM (≈ 13.4 µg/mL) | – | –
O=C1CSC(c2ccncc2)N1n1c(Cc2ccccc2Nc2c(Cl)cccc2Cl)n[nH]c1=S (stereo unspecified) | 25 µM (≈ 13.2 µg/mL) | 50 µM (≈ 26.5 µg/mL) | 12.5 µM (≈ 6.62 µg/mL) | 6.25 µM (≈ 3.31 µg/mL) | 50 µM (≈ 26.5 µg/mL) | 4.903 | 12.5 µM (≈ 6.62 µg/mL) | – | –
O=c1c2ccccc2nc2n(/N=C/c3ccccc3)c(Cc3ccccc3Nc3c(Cl)cccc3Cl)nn12 | 12.5 µM (≈ 6.74 µg/mL) | 12.5 µM (≈ 6.74 µg/mL) | 12.5 µM (≈ 6.74 µg/mL) | 12.5 µM (≈ 6.74 µg/mL) | 12.5 µM (≈ 6.74 µg/mL) | 4.903 | 12.5 µM (≈ 6.74 µg/mL) | – | –
COc1ccc(/C=N/n2c(Cc3ccccc3Nc3c(Cl)cccc3Cl)nn3c(=O)c4ccccc4nc23)cc1 | 100 µM (≈ 56.9 µg/mL) | 100 µM (≈ 56.9 µg/mL) | 25 µM (≈ 14.2 µg/mL) | – | 100 µM (≈ 56.9 µg/mL) | 4.602 | 25 µM (≈ 14.2 µg/mL) | – | –
COc1ccc(/C=N/n2c(Cc3ccccc3Nc3c(Cl)cccc3Cl)nn3c(=O)c4ccccc4nc23)cc1OC | 12.5 µM (≈ 7.49 µg/mL) | 50 µM (≈ 30 µg/mL) | 25 µM (≈ 15 µg/mL) | – | 25 µM (≈ 15 µg/mL) | 4.602 | 25 µM (≈ 15 µg/mL) | – | –
O=c1c2ccccc2nc2n(/N=C/c3ccco3)c(Cc3ccccc3Nc3c(Cl)cccc3Cl)nn12 | 12.5 µM (≈ 6.62 µg/mL) | 12.5 µM (≈ 6.62 µg/mL) | 12.5 µM (≈ 6.62 µg/mL) | – | 12.5 µM (≈ 6.62 µg/mL) | 4.602 | 25 µM (≈ 13.2 µg/mL) | – | –
O=c1c2ccccc2nc2n(/N=C/c3cccs3)c(Cc3ccccc3Nc3c(Cl)cccc3Cl)nn12 | 12.5 µM (≈ 6.82 µg/mL) | 12.5 µM (≈ 6.82 µg/mL) | 12.5 µM (≈ 6.82 µg/mL) | 12.5 µM (≈ 6.82 µg/mL) | 12.5 µM (≈ 6.82 µg/mL) | 4.903 | 12.5 µM (≈ 6.82 µg/mL) | – | –
O=c1c2ccccc2nc2n(/N=C/c3ccncc3)c(Cc3ccccc3Nc3c(Cl)cccc3Cl)nn12 | 100 µM (≈ 54 µg/mL) | 100 µM (≈ 54 µg/mL) | 100 µM (≈ 54 µg/mL) | – | 25 µM (≈ 13.5 µg/mL) | 4.602 | 25 µM (≈ 13.5 µg/mL) | – | –
CC1(C)S[C@@H]2[C@H](NC(=O)[C@H](N)c3ccccc3)C(=O)N2[C@H]1C(=O)O [AMPICILLIN] | 6.25 µM (≈ 2.18 µg/mL) | < 6.25 µM | 6.25 µM (≈ 2.18 µg/mL) | – | < 6.25 µM | – | – | – | –
NNC(=O)c1ccncc1 [ISONIAZID] | – | – | – | < 0.2 µM | – | – | < 0.2 µM | – | –
